The target of experiment [1] is T1, Polyunsaturated fatty acid 5-lipoxygenase (Homo sapiens, UniProt P09917).
T1 sequence (P09917 whole entry): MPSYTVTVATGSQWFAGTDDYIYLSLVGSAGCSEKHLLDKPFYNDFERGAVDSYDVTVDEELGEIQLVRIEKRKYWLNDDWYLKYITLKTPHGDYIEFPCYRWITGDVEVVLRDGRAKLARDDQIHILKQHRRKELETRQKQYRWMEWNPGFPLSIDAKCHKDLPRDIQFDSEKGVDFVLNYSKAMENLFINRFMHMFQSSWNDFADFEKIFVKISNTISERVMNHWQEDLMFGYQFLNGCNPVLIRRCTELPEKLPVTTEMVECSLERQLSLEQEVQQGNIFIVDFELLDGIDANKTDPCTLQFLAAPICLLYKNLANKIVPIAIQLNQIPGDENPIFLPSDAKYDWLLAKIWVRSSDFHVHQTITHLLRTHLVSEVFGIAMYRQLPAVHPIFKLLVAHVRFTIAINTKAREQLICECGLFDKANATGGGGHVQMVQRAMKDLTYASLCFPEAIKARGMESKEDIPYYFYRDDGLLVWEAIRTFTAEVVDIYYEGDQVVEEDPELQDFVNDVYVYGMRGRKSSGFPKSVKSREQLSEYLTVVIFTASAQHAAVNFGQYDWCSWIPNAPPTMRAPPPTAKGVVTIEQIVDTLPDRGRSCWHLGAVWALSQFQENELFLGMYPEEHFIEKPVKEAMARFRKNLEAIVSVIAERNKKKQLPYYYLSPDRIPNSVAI
The experiment can be described thus: Competitive inhibition of human recombinant 5-LO expressed in Escherichia coli BL21 using 5 uM of arachidonic acid as substrate preincubated for 15 mins measured after 10 mins. The method in brief:
(§1)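 Purified 5-LO was pre-incubated with inhibitor or vehicle (0.1% DMSO) for 15 min at 4 °C, then warmed for 30 s at 37 °C. The reaction was started with 2 mM CaCl₂ plus AA at 2.5, 5, 10, 20 or 40 µM and run 10 min at 37 °C. Products were analysed by HPLC. Results are % of uninhibited control, mean ± S.E.M., n = 3.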

For experiment [2], the target named is T1, Polyunsaturated fatty acid 5-lipoxygenase. Briefly: Competitive inhibition of human recombinant 5-LO expressed in Escherichia coli BL21 using 40 uM of arachidonic acid as substrate preincubated for 15 mins measured after 10 mins. The essentials:
as §1

Experiment [3] has as its target T2, Polyunsaturated fatty acid lipoxygenase ALOX15 (Homo sapiens, UniProt P16050).
T2 sequence (P16050 whole entry): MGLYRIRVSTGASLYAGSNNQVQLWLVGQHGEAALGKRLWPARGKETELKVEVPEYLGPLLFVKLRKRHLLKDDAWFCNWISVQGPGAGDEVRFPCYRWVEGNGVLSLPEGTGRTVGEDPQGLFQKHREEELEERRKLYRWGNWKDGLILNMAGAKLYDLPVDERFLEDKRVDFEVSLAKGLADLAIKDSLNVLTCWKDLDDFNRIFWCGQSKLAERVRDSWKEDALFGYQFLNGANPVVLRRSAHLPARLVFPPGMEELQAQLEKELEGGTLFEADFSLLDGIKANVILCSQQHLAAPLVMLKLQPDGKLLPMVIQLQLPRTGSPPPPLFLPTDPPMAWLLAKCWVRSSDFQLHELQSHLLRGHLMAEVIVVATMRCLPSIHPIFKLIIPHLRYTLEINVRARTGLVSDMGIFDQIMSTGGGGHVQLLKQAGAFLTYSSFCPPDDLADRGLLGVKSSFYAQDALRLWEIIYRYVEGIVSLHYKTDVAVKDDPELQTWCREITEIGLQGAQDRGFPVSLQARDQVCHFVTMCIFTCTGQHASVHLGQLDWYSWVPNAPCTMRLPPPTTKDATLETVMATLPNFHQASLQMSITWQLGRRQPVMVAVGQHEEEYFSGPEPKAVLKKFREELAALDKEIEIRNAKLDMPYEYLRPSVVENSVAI
Briefly: Inhibition of 15-LO in human PMNL using arachidonic acid as substrate preincubated for 15 mins. The essentials:
(§2)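 PMNL were isolated from buffy coats by dextran sedimentation, Nycoprep centrifugation and hypotonic lysis of erythrocytes, then resuspended in PBS pH 7.4 with 1 mg/mL glucose and 1 mM CaCl₂. Cells were pre-incubated with compound for 15 min at 37 °C, then stimulated with A23187 plus AA for 10 min at 37 °C. 15-LO comes from eosinophils and 12-LO from adhering platelets in the preparation. After methanol/HCl stop and PGB₁ addition, metabolites were extracted and quantified by HPLC. Mean ± S.E.M., n = 3–4.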

Experiment [4] concerns the target T3, Polyunsaturated fatty acid lipoxygenase ALOX12 (Homo sapiens, UniProt P18054).
T3 sequence (P18054 whole entry): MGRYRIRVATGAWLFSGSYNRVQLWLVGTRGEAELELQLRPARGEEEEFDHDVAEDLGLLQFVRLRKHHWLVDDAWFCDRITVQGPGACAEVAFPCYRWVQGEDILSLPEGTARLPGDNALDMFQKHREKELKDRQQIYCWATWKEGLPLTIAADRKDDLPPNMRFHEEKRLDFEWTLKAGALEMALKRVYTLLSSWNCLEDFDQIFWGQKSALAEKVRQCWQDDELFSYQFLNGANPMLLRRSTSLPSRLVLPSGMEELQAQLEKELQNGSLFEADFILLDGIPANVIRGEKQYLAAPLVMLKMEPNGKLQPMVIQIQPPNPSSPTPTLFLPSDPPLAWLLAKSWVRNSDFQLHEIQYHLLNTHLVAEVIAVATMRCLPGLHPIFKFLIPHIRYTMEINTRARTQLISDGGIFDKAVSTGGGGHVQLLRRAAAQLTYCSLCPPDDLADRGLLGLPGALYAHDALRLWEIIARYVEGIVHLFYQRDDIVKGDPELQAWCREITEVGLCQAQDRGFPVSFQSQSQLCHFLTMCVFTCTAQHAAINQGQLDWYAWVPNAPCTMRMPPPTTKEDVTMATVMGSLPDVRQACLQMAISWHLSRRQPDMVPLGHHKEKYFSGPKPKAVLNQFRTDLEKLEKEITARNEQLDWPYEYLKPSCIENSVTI
Briefly: Inhibition of 12-LO in human PMNL using arachidonic acid preincubated for 15 mins. The method in brief: as §2

Experiment [5] addresses T4, Polyunsaturated fatty acid lipoxygenase ALOX15 (Homo sapiens) (UniProt P16050).
T4 sequence (whole entry): T2 sequence (P16050 whole entry)
Briefly: Inhibition of 15-LO in human PMNL using arachidonic acid as substrate assessed as residual activity at 10 uM preincubated for 15 mins. The essentials: as §2

Experiment [6] concerns the target T5, Polyunsaturated fatty acid lipoxygenase ALOX12 (Homo sapiens) (UniProt P18054).
T5 sequence (whole entry): T3 sequence (P18054 whole entry)
Briefly: Inhibition of 12-LO in human PMNL using arachidonic acid as substrate assessed as residual activity at 10 uM preincubated for 15 mins. The method in brief: as §2

The target of experiment [7] is T1, Polyunsaturated fatty acid 5-lipoxygenase. The experiment can be described thus: Inhibition of 5-LO in human PMNL using arachidonic acid as substrate preincubated for 15 mins. The method in brief:
as §2

For experiment [8], the target named is T6, Polyunsaturated fatty acid 5-lipoxygenase (Homo sapiens) (UniProt P09917).
T6 sequence (whole entry): T1 sequence (P09917 whole entry)
The experiment can be described thus: Inhibition of 5-LO in human PMNL using arachidonic acid as substrate assessed as residual activity at 10 uM preincubated for 15 mins. The method in brief:
as §2

In experiment [9] the target is T1, Polyunsaturated fatty acid 5-lipoxygenase. The experiment can be described thus: Inhibition of human recombinant 5-LO expressed in Escherichia coli BL21 using arachidonic acid as substrate after 10 mins. The essentials:
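Purified 5-LO was diluted in PBS/EDTA and pre-incubated with compound for 5–10 min at 4 °C, then pre-warmed for 30 s at 37 °C. The reaction was started with 2 mM CaCl₂ plus AA, run 10 min at 37 °C and stopped with ice-cold methanol. Products were analysed by HPLC.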

Experiment [10] deals with T6, Polyunsaturated fatty acid 5-lipoxygenase (Homo sapiens). The experiment can be described thus: Inhibition of human recombinant 5-LO expressed in Escherichia coli BL21 using arachidonic acid as substrate assessed as residual activity at 10 uM after 10 mins.

Molecules are shown by their SMILES. A value given as a limit tells only on which side of the number the result lay.

Usually IC50 stands for the concentration that inhibits the measured activity by half.

Regarding `O=C1C=C(Cc2ccc3ccccc3c2)C(=O)C=C1O`, the half-inhibitory concentration (IC50) was 970 nM in [1]; 310 nM in experiment [2]; greater than 10000 nM in [3]; greater than 10000 nM in experiment [4]; 2300 nM in experiment [7]; 780 nM in experiment [9]. Besides, the Activity in [5] was 147%; in experiment [6], 71.9%; in experiment [8], 5.3%; in experiment [10] it was 8.7%.

These data come from ChEMBL document CHEMBL3108770, “Discovery and biological evaluation of novel 1,4-benzoquinone and related resorcinol derivatives that inhibit 5-lipoxygenase” (Eur J Med Chem, 2013).
